Test results taken from ChEMBL document CHEMBL1240362, “Intrapulmonary pharmacokinetics of S-013420, a novel bicyclolide antibacterial, in healthy Japanese subjects” (Antimicrob Agents Chemother, 2010).
Converted amounts (≈) assume the structure as drawn.

Legend:
[1] = test system: Homo sapiens; experiment: Toxicity in healthy human assessed as eosinophil count in bronchoalveolar fluid at 400 mg, po administered as single dose after 24 hrs; conditions: in vivo
[2] = Tmax in epithelial lining fluid of healthy human at 400 mg, po administered as single dose
[3] = test system: Homo sapiens; experiment: Toxicity in healthy human assessed as alveolar macrophage count in bronchoalveolar fluid at 400 mg, po administered as single dose after 8 hrs; conditions: in vivo
[4] = test system: Homo sapiens; experiment: Toxicity in healthy human assessed as lymphocytes count in bronchoalveolar fluid at […], po administered as single dose after 8 hrs; format: organism-based, Lung; set-up: route oral; conditions: in vivo
Summary of the method: (§1)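 Healthy Japanese male never-smokers, aged 20 to 45 years with normal BMI, got one open-label oral 400 mg suspension dose. Four subjects per time group had one fiber-optic bronchoscopic BAL at the assigned post-dose time. The first aliquot was discarded and the last three were pooled. BAL fluid was held on ice and spun at 400 × g for 5 min at 4°C. Pellet cells were counted by hemocytometer, with a differential count on a stained cytocentrifuge preparation.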

[5] = test system: Homo sapiens; experiment: Toxicity in healthy human assessed as other cellular fractions in bronchoalveolar fluid at […], po administered as single dose after 6 hrs; format: organism-based, Lung; set-up: route oral; conditions: in vivo
Summary of the method: as §1

[6] = test system: Streptococcus pyogenes; experiment: Antimicrobial activity against Streptococcus pyogenes; format: functional
[7] = test system: Homo sapiens; experiment: Toxicity in healthy human assessed as alveolar macrophage count in bronchoalveolar fluid at 400 mg, po administered as single dose after 10 hrs; conditions: in vivo
[8] = test system: Homo sapiens; experiment: Toxicity in healthy human assessed as eosinophil count in bronchoalveolar fluid at […], po administered as single dose after 2 hrs; format: organism-based, Lung; set-up: route oral; conditions: in vivo
Summary of the method: as §1

[9] = Ratio of drug level in epithelial lining fluid to plasma in healthy human at […] administered as single dose after 8 hrs; format: ADME, organism-based; set-up: route oral; conditions: po
Summary of the method: (§2)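 For each subject, ELF or AM drug level after the single oral 400 mg dose is divided by the plasma level sampled at the BAL time (2-24 h). Ratios are summarized per four-subject group.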

[10] = Ratio of drug level in epithelial lining fluid to plasma in healthy human at […], po administered as single dose after 6 hrs; format: ADME, organism-based; set-up: route oral
Summary of the method: as §2

[11] = Ratio of AUC (0 to 24 hrs) in […] healthy epithelial lining fluid to MIC90 for Moraxella catarrhalis; format: functional
[12] = Plasma concentration in healthy human at […], po after 2 hrs; format: ADME, organism-based; set-up: route oral
Summary of the method: (§3)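 Healthy nonsmoking Japanese men, 20-45 y, given one oral 400 mg suspension dose. Blood drawn at 0-72 h, spun at 1,600 × g for 10 min at 4°C, plasma kept at −20°C. Drug measured by validated LC/MS/MS, linear 0.005-5 μg/ml. Values are mean ± SD, n = 28. Cmax, Tmax and t1/2,z are model-independent; AUC0-24 by trapezoidal method.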

[13] = Plasma concentration in healthy human at […], po after 6 hrs; format: ADME, organism-based; set-up: route oral
Summary of the method: as §3

[14] = Ratio of drug level in alveolar macrophages to plasma in healthy human at 400 mg, po administered as single dose after 8 hrs
[15] = test system: Homo sapiens; experiment: Toxicity in healthy human assessed as other cellular fractions in bronchoalveolar fluid at 400 mg, po administered as single dose after 4 hrs; conditions: in vivo
[16] = Drug level in alveolar macrophages of healthy human at […], po administered as single dose after 24 hrs; format: ADME, organism-based, Macrophage; set-up: route oral; conditions: read-out: Drug uptake
Summary of the method: (§4)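 One oral 400 mg suspension dose; four volunteers lavaged at each time (2-24 h). Cell pellet from the pooled 2nd-4th aspirates was counted (hemocytometer, stained cytospin differential). Drug in cell suspension measured by HPLC, divided by AM volume assuming 2.42 μl/10^6 cells. Cmax and Tmax are model-independent, based on mean concentrations at each time.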

[17] = test system: Homo sapiens; experiment: Toxicity in healthy human assessed as eosinophil count in bronchoalveolar fluid at 400 mg, po administered as single dose after 10 hrs; conditions: in vivo
[18] = Drug level in alveolar macrophages of healthy human at […], po administered as single dose after 12 hrs; format: ADME, organism-based, Macrophage; set-up: route oral; conditions: read-out: Drug uptake
Summary of the method: as §4

[19] = test system: Haemophilus influenzae; experiment: Antimicrobial activity against Haemophilus influenzae; format: functional
[20] = test system: Homo sapiens; experiment: Toxicity in healthy human assessed as alveolar macrophage count in bronchoalveolar fluid at 400 mg, po administered as single dose after 2 hrs; conditions: in vivo
[21] = Ratio of AUC (0 to 24 hrs) in […] healthy epithelial lining fluid to MIC90 for erythromycin-susceptible Staphylococcus aureus; format: functional
[22] = Cmax in epithelial lining fluid of healthy human at 400 mg, po administered as single dose
[23] = test system: Homo sapiens; experiment: Toxicity in healthy human assessed as lymphocytes count in bronchoalveolar fluid at […], po administered as single dose after 24 hrs; format: organism-based, Lung; set-up: route oral; conditions: in vivo
Summary of the method: as §1

[24] = Tmax in plasma of healthy human at 400 mg, po administered as single dose
[25] = test system: Homo sapiens; experiment: Toxicity in healthy human assessed as lymphocytes count in bronchoalveolar fluid at […], po administered as single dose after 10 hrs; format: organism-based, Lung; set-up: route oral; conditions: in vivo
Summary of the method: as §1

[26] = Ratio of epithelial lining fluid AUC (0 to 24 hrs) to plasma AUC (0 to 24 hrs) in healthy human at 400 mg, po administered as single dose
[27] = Cmax in alveolar macrophages of healthy human at 400 mg, po administered as single dose
[28] = Ratio of drug level in epithelial lining fluid to plasma in healthy human at 400 mg, po administered as single dose after 24 hrs
[29] = AUC (0 to 24 hrs) in epithelial lining fluid of healthy human at 400 mg, po administered as single dose by linear trapezoidal method
[30] = Ratio of drug level in epithelial lining fluid to plasma in healthy human at […] administered as single dose after 2 hrs; format: ADME, organism-based; set-up: route oral; conditions: po
Summary of the method: as §2

[31] = Drug level in alveolar macrophages of healthy human at […], po administered as single dose after 6 hrs; format: ADME, organism-based, Macrophage; set-up: route oral; conditions: read-out: Drug uptake
Summary of the method: as §4

[32] = Ratio of AUC (0 to 24 hrs) in plasma of healthy human to MIC90 for Haemophilus influenzae; format: functional
[33] = Plasma concentration in healthy human at […], po after 10 hrs; format: ADME, organism-based; set-up: route oral
Summary of the method: as §3

[34] = test system: Moraxella catarrhalis; experiment: Antimicrobial activity against Moraxella catarrhalis; format: functional
[35] = Drug level in epithelial lining fluid of healthy human at […], po administered as single dose after 12 hrs; format: ADME, organism-based; set-up: route oral; conditions: read-out: Drug uptake
Summary of the method: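 Four healthy male volunteers per BAL time (2-24 h) after one oral 400 mg suspension dose. Single bronchoscopic lavage; first aliquot discarded, next three pooled. Supernatant separated at 400 × g, 5 min, 4°C, and drug assayed by LC/MS/MS. ELF level = CBAL × urea plasma/urea BAL, with urea corrected for blood contamination via RBC ratio. PK parameters are model-independent, based on the mean concentration at each time.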

With `CC[C@H]1OC(=O)[C@H](C)C(=O)[C@H](C)[C@@H](O[C@@H]2O[C@H](C)C[C@H](N(C)C)[C@H]2O)[C@@]2(C)C[C@@H](C)/C(=N\C(C)=O)[C@H](C)[C@@H](OC/C(=N\OCc3ccc(-n4cccn4)nc3)CO2)[C@]1(C)O` [MODITHROMYCIN] as the molecule, how does the Activity [1] read?
The Activity was 0%.

And the Tmax [2]?
Its Tmax is 2 h.

And the Activity [3]?
The Activity was 90.4%.

And the Activity [4]?
Its Activity is 9.3%.

What about the Activity [5] of the same molecule?
The Activity was 0.1%.

And the MIC90 [6]?
The MIC90 was no more than 0.063 µg/mL.

What about the Activity [7] of the same molecule?
Its Activity is 85.8%.

What about the Activity [8] of the same molecule?
Its Activity is 0%.

And the Kp at 8 h [9]?
The Kp at 8 h was 25.9.

And the Kp at 6 h [10]?
The Kp at 6 h was 27.

What about the RatioAUC/MIC [11] of the same molecule?
The RatioAUC/MIC was 424.8.

What about the concentration at 2 h [12] of the same molecule?
The concentration at 2 h was 646 ng/mL.

What about the concentration at 6 h [13] of the same molecule?
Its concentration at 6 h is 540 ng/mL.

And the Kp at 8 h [14]?
The Kp at 8 h was 283.

What about the Activity [15] of the same molecule?
The Activity was 0%.

What about the concentration at 24 h [16] of the same molecule?
Its concentration at 24 h is 68000 ng/mL.

What about the Activity [17] of the same molecule?
Its Activity is 0.1%.

What about the concentration at 12 h [18] of the same molecule?
The concentration at 12 h was 176000 ng/mL.

And the MIC90 [19]?
The MIC90 was 8 µg/mL (≈ 9.51 µM).

And the Activity [20]?
The Activity was 84.8%.

And the RatioAUC/MIC [21]?
The RatioAUC/MIC was 849.6.

What about the Cmax [22] of the same molecule?
Its Cmax is 16800 ng/mL.

What about the Activity [23] of the same molecule?
Its Activity is 10.8%.

And the Tmax [24]?
Its Tmax is 2.27 h.

What about the Activity [25] of the same molecule?
The Activity was 13.6%.

And the Kp [26]?
Its Kp is 20.3.

And the Cmax [27]?
The Cmax was 176000 ng/mL.

And the Kp at 24 h [28]?
The Kp at 24 h was 21.3.

What about the AUC(0-t) at 24 h [29] of the same molecule?
The AUC(0-t) at 24 h was 212 µg·h/mL.

And the Kp at 2 h [30]?
The Kp at 2 h was 26.3.

What about the concentration at 6 h [31] of the same molecule?
Its concentration at 6 h is 100000 ng/mL.

What about the RatioAUC/MIC [32] of the same molecule?
The RatioAUC/MIC was 1.3.

And the concentration at 10 h [33]?
Its concentration at 10 h is 429 ng/mL.

And the MIC90 [34]?
Its MIC90 is 0.5 µg/mL (≈ 0.595 µM).

What about the concentration at 12 h [35] of the same molecule?
Its concentration at 12 h is 5800 ng/mL.
